According to ChEMBL document CHEMBL4266052, “Evaluation of Inhibitory Activities of UK-2A, an Antimycin-Type Antibiotic, and Its Synthetic Analogues against the Production of Anti-inflammatory Cytokine IL-4” (J Nat Prod, 2018):
pIC50: −log10 of the molar value. Calls of active or inactive are those of the source. The calls are words filed in the database; no cut-off is given here.

What was measured:
[1] = system: RBL-2H3; test: Cytotoxicity against rat RBL2H3 cells assessed as inhibition of cell proliferation up to 4000 nM after 24 hrs by CCK8 assay; type: cell-based; details: rbl-2h3, 24 h
Method in brief: (§1)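 RBL-2H3 cells seeded 10^5/well, 12 h at 37 °C, 5% CO2, then exposed to drug in DMEM for 24 h at 37 °C; medium replaced with serum-containing medium, CCK-8 (WST-8) added, absorbance at 450 nm after 1 h. Relative viability vs control, n = 4, Student's t-test p < 0.05.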

[2] = system: RBL-2H3; test: Anti-inflammatory activity in DNP-IgE-stimulated rat RBL2H3 cells assessed as reduction of IL4 secretion at >20 nM pretreated for 10 mins followed by DNP-HSA stimulation measured after 1 hr by ELISA; type: functional, cell-based
Method in brief: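 RBL-2H3 cells, 2.5 × 10^4/well, cultured overnight, then sensitised 2 h with 50 ng/mL anti-DNP IgE in DMEM/10% FBS at 37 °C, 5% CO2. After washing, drug added in DMF (0.05% final). After 10 min, challenged with DNP-HSA (50 ng/mL final) for 1 h. Supernatant rat IL-4 measured by ELISA on Luminex multiplex system. Mean ± SEM, n = 3.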

[3] = system: RBL-2H3; test: Cytotoxicity against rat RBL2H3 cells assessed as inhibition of cell proliferation at >40 nM after 24 hrs by CCK8 assay; type: cell-based; details: rbl-2h3, 24 h; method in brief: as §1
[4] = system: RBL-2H3; test: Cytotoxicity against rat RBL2H3 cells assessed as inhibition of cell proliferation at >5 nM after 24 hrs by CCK8 assay; type: cell-based; details: rbl-2h3, 24 h
[5] = system: RBL-2H3; test: Anti-inflammatory activity in DNP-IgE-stimulated rat RBL2H3 cells assessed as reduction of IL4 secretion at >2000 nM pretreated for 10 mins followed by DNP-HSA stimulation measured after 1 hr by ELISA; type: functional, cell-based
Method in brief: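 RBL-2H3 cells (2.5 × 10^4/well, cultured overnight in DMEM + 10% FBS, penicillin/streptomycin, 37 °C, 5% CO2) sensitized 2 h with 50 ng/mL anti-DNP IgE, washed, then drug in DMF (0.05% final) added 10 min before DNP-HSA (50 ng/mL final); IL-4 in supernatant after 1 h by rat IL-4 ELISA/Luminex. IC50 from dose–response curves.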

[6] = system: RBL-2H3; test: Anti-inflammatory activity in DNP-IgE-stimulated rat RBL2H3 cells assessed as reduction of IL4 secretion pretreated for 10 mins followed by DNP-HSA stimulation measured after 1 hr by ELISA

Row | Structure (SMILES) | Activity [1] | Activity [2] | Activity [4] | pIC50 [6] | further results
1 | CCCC[C@H]1C(=O)OC[C@H](NC(=O)c2nccc(OC)c2O)C(=O)O[C@@H](C)[C@@H]1OC(=O)C(C)C | Non-Toxic | – | – | – | –
2 | CC(C)C(=O)O[C@H]1[C@H](C)OC(=O)[C@@H](NC(=O)c2cccc(NC=O)c2O)[C@@H](C)OC(=O)[C@@H]1Cc1ccccc1 [SPLENOCIN B] | – | Active | – | – | Activity [3]: Toxic
3 | CCC[C@H]1C(=O)O[C@H](C)[C@H](NC(=O)c2cccc(NC=O)c2O)C(=O)O[C@@H](C)[C@@H]1OC(=O)CC(C)C | – | Active | Toxic | – | –
4 | COc1ccnc(C(=O)N[C@H]2COC(=O)[C@H](Cc3ccccc3)[C@@H](OC(=O)C(C)C)[C@H](C)OC2=O)c1O | Non-Toxic | – | – | 5.86 | Activity [5]: Active
5 | CCCCCC[C@H]1C(=O)O[C@H](C)[C@H](NC(=O)c2cccc(NC=O)c2O)C(=O)O[C@@H](C)[C@@H]1OC(=O)CC(C)C [ANTIMYCIN A] | – | Active | Toxic | – | –
6 | CCCCC[C@H]1C(=O)O[C@H](C)[C@H](NC(=O)c2cccc(NC=O)c2O)C(=O)O[C@@H](C)[C@@H]1OC(=O)CC(C)C | – | Active | Toxic | – | –
7 | CCCC[C@H]1C(=O)O[C@H](C)[C@H](NC(=O)c2cccc(NC=O)c2O)C(=O)O[C@@H](C)[C@@H]1OC(=O)CC(C)C [ANTIMYCIN A3] | – | Active | Toxic | – | –
8 | COc1ccnc(C(=O)N[C@H]2COC(=O)[C@H](Cc3ccccc3)[C@@H](OC(=O)CC(C)C)[C@H](C)OC2=O)c1O | Non-Toxic | – | – | 5.36 | –
9 | CC(C)C(=O)O[C@H]1[C@H](C)OC(=O)[C@@H](NC(=O)c2cccc(NC=O)c2O)COC(=O)[C@@H]1Cc1ccccc1 | Non-Toxic | – | – | 7.38 | –
